Assays:
Leukotriene B4 receptor = Leukotriene B4 receptor (Homo sapiens, UniProt Q9NPC1+Q15722); assay: Inhibition of binding of [3H]LTB4 (1 nM) to intact human polymorphonuclear leukocytes (PMNs)
Method in brief: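 Intact donor PMNs (10^6 cells) in Ca2+/Mg2+-free HBSS with 5 mM HEPES, incubated 20 min at 4 °C with 1 nM [3H]LTB4 (7.4 TBq/mmol), with or without competitors at various concentrations. Bound label measured by filtration. […] Screening at 10 μM.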

[1] = (§1) Inhibition of LTB4 induced chemotaxis of isolated human PMNs; type: functional
Method in brief: (§2)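 Human PMNs from healthy donors' heparinized blood, isolated by dextran sedimentation, Ficoll and hypotonic lysis. Cells labeled with 51Cr (1 μCi/10^6 cells, 1 h, 37 °C), resuspended at 10^7 cells/mL in Hank's buffer with 1% BSA. LTB4 plus competitors in lower Boyden–Keller chamber, two 3 μm cellulose nitrate filters, 150 min at 37 °C, 5% CO2. Lower-filter radioactivity counted, expressed as percent of control. pKB from n experiments.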

Homo sapiens = organism: Homo sapiens; assay: as §1; type: functional; method in brief: as §2

Structure (SMILES) | IC50 (Leukotriene B4 receptor) [µM] | pKB [1] | pKB (Homo sapiens)
O=C([O-])C[C@]1(O)CCC[C@H](/C=C/C(=O)CCCCc2ccccc2)C1.[Na+] | > 10 |  | 
O=C([O-])C[C@]1(O)CCC[C@H](/C=C/C(O)(CCCCc2ccccc2)CC(=O)O)C1.[Na+] (some centres undefined) | > 10 |  | 
O=C([O-])/C=C1\CCC[C@H](/C=C\C(O)CCCCc2ccccc2)C1.[Na+] (some centres undefined) | 1.3 |  | 
CN(C)OC(=O)/C=C1/CCC[C@@H](/C=C/C(O)CCCCc2ccccc2)C1 (some centres undefined) | 1 |  | 
CN(C)C(=O)C[C@]1(O)CCC[C@H](/C=C/[C@H](O)CCCCc2ccccc2)C1 | > 10 |  | 
CN(C)C(=O)C[C@]1(O)CCC[C@H](/C=C/[C@@H](O)CCCCc2ccccc2)C1 | 0.04 | 7.5 | 
CN(C)OC(=O)/C=C1/CCC[C@H](/C=C/C(O)CCCCc2ccccc2)C1 (some centres undefined) | 7 |  | 
O=C([O-])C[C@@H]1CCC[C@H](CCC(O)CCCCc2ccccc2)C1.[Na+] (some centres undefined) | 2.6 |  | 
CC(=O)OC(/C=C/[C@H]1CCC/C(=C/C(=O)N(C)C)C1)CCCCc1ccccc1 (some centres undefined) | > 10 |  | 
O=C([O-])C[C@]1(O)CCC[C@H](CCC(O)CCCCc2ccccc2)C1.[Na+] (some centres undefined) | 5.3 |  | 
O=C([O-])/C=C1/CCC[C@H](/C=C/C(O)CCCCc2ccccc2)C1.[Na+] (stereo in doubt; 10a) | > 10 |  | 
CN(C)C(=O)C[C@]1(O)CCC[C@H](/C=C/C(C)(O)CCCCc2ccccc2)C1 (stereo in doubt; 15b) | 7 |  | 
CN(C)C(=O)C[C@]1(O)CCC[C@H](/C=C/C(F)CCCCc2ccccc2)C1 (stereo in doubt; 16 a) | 2 |  | 
CN(C)C(=O)C[C@]1(O)CCC[C@H](/C=C/C(F)CCCCc2ccccc2)C1 (stereo in doubt; 16b) | 6.5 |  | 
CN(C)C(=O)C[C@]1(O)CCC[C@H](/C=C/C(C)(O)CCCCc2ccccc2)C1 (stereo in doubt; form 1) | 4.5 |  | 
O=C([O-])/C=C1/CCC[C@H](/C=C/C(O)CCCCc2ccccc2)C1.[Na+] (stereo in doubt; form 1) | > 10 |  | 
CN(C)C(=O)C[C@]1(O)CCC[C@H](/C=C/C(C)(O)CCCCc2ccccc2)C1 (stereo in doubt; form 2) | > 10 |  | 
O=C([O-])/C=C1/CCC[C@H](/C=C/C(O)CCCCc2ccccc2)C1.[Na+] (stereo in doubt; form 2) | 0.5 |  | 

Further lines, with some results ahead:

IC50 (Leukotriene B4 receptor) [µM] | Structure (SMILES) | pKB [1] | pKB (Homo sapiens)
0.08 | CN(C)OC(=O)C[C@@]1(O)CCC[C@H](/C=C/C(O)CCCCc2ccccc2)C1 (some centres undefined) | 6.91 | 
> 10 | CN(C)OC(=O)C[C@]1(O)CCC[C@H](/C=C/C(O)CCCCc2ccccc2)C1 (some centres undefined) |  | 
> 10 | CCCCCC(O)/C=C/[C@H]1CCC[C@@](O)(CC(=O)[O-])C1.[Na+] (stereo in doubt; 2a) |  | 
8 | CCCCCC(O)/C=C/[C@H]1CCC[C@@](O)(CC(=O)[O-])C1.[Na+] (stereo in doubt; 2b) | 5.1 | 
> 10 | CCCCCC(O)/C=C/[C@H]1CCC[C@](O)(CC(=O)[O-])C1.[Na+] (stereo in doubt; 2c) |  | 
10 | CCCCCC(O)/C=C/[C@H]1CCC[C@](O)(CC(=O)[O-])C1.[Na+] (stereo in doubt; 2d) |  | 5.25
> 10 | O=C([O-])C[C@]1(O)CCC[C@H](/C=C/C(O)CCCCc2ccccc2)C1.[Na+] (stereo in doubt; 3a) |  | 
0.8 | O=C([O-])C[C@]1(O)CCC[C@H](/C=C/C(O)CCCCc2ccccc2)C1.[Na+] (stereo in doubt; 3b) | 6.57 | 
> 10 | O=C([O-])C[C@@]1(O)CCC[C@H](/C=C/C(O)CCCCc2ccccc2)C1.[Na+] (stereo in doubt; 3c) |  | 
1.5 | O=C([O-])C[C@@]1(O)CCC[C@H](/C=C/C(O)CCCCc2ccccc2)C1.[Na+] (stereo in doubt; 3d) | 6.31 | 
> 10 | CCCCCCCCC(O)/C=C/[C@H]1CCC[C@@](O)(CC(=O)[O-])C1.[Na+] (stereo in doubt; 4a) |  | 
0.9 | CCCCCCCCC(O)/C=C/[C@H]1CCC[C@@](O)(CC(=O)[O-])C1.[Na+] (stereo in doubt; 4b) |  | 6.42
4 | CCCCCCCCC(O)/C=C/[C@H]1CCC[C@](O)(CC(=O)[O-])C1.[Na+] (stereo in doubt; 4c) |  | 
2.5 | CCCCCCCCC(O)/C=C/[C@H]1CCC[C@](O)(CC(=O)[O-])C1.[Na+] (stereo in doubt; 4d) |  | 

— ChEMBL document CHEMBL1132545, “Synthesis and structure-activity relationships of new 1, 3-disubstituted cyclohexanes as structurally rigid leukotriene B(4) receptor antagonists” (J Med Chem, 1999)
